Results taken from ChEMBL document CHEMBL1134474, “Synthesis and biological evaluation of novel A-ring modified hexacyclic camptothecin analogues” (J Med Chem, 2001).

Legend:
SK-BR-3 = experiment: In Vitro cytotoxicity against human breast cancer cell line (SK-BR-3); format: functional, cell-based
Summary of the method: (§1)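 Cells grown in RPMI 1640 with 10% heat-inactivated FBS and penicillin-streptomycin, at 37 °C under 5% CO2. Seeding density set per line from growth curves. Eight concentrations diluted from DMSO stock, 4 days exposure. MTT added for 4 h, formazan dissolved in DMSO, absorbance at 550 nm. […] Three or more determinations.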

MKN-45 = experiment: In Vitro cytotoxicity against human stomach cancer cell line (MKN45); format: functional, cell-based; summary of the method: as §1
[1] = molecular target: Acetylcholinesterase (Homo sapiens) (UniProt P22303); experiment: Percent inhibition of acetylcholinesterase using ATCh1 as a substrate; design: concentration or dose not given beside the values; conditions: concentration not given here
Chain of Acetylcholinesterase (Homo sapiens) (P22303 whole entry): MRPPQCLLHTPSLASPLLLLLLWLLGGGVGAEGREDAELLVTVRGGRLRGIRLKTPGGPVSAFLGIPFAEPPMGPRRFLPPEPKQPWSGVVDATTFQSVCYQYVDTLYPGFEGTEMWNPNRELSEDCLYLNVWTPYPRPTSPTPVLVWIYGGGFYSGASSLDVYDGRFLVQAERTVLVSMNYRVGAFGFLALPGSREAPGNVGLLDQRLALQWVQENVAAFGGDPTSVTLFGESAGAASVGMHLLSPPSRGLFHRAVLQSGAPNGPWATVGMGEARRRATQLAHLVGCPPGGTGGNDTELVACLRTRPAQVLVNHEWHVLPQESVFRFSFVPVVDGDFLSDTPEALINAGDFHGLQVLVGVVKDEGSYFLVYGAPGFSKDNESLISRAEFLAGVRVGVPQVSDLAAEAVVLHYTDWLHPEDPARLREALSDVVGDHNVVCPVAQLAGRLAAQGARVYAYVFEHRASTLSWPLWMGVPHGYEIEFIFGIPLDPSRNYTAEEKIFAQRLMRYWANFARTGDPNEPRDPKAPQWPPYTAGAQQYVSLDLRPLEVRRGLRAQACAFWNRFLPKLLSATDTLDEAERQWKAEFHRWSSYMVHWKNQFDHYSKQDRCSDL
Summary of the method: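 AChE (0.05 unit) with 10 mM DTNB and compound at 2 µM in 0.1 M potassium phosphate pH 8.0, preincubated 15 min at 37 °C. Reaction started with 85 µM acetylthiocholine iodide, 15 min at 37 °C. Absorbance at 412 nm, expressed as percent of colour without compound. Three or more determinations.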

A549 = experiment: In Vitro cytotoxicity against human lung cancer cell line (A549); format: functional, cell-based; summary of the method: as §1
SK-OV-3 = experiment: In Vitro cytotoxicity against human ovarian cancer cell line (SK-OV-3); format: functional, cell-based; summary of the method: as §1
WiDr = experiment: In Vitro cytotoxicity against human colon cancer cell line (WiDr); format: functional, cell-based; summary of the method: as §1
DNA topoisomerase 1 = molecular target: T1, DNA topoisomerase 1 (Mus musculus, UniProt Q04750); experiment: Average concentration to cause 50% inhibition of topo 1 using the cleavable complex assay
T1 sequence (Q04750 whole entry): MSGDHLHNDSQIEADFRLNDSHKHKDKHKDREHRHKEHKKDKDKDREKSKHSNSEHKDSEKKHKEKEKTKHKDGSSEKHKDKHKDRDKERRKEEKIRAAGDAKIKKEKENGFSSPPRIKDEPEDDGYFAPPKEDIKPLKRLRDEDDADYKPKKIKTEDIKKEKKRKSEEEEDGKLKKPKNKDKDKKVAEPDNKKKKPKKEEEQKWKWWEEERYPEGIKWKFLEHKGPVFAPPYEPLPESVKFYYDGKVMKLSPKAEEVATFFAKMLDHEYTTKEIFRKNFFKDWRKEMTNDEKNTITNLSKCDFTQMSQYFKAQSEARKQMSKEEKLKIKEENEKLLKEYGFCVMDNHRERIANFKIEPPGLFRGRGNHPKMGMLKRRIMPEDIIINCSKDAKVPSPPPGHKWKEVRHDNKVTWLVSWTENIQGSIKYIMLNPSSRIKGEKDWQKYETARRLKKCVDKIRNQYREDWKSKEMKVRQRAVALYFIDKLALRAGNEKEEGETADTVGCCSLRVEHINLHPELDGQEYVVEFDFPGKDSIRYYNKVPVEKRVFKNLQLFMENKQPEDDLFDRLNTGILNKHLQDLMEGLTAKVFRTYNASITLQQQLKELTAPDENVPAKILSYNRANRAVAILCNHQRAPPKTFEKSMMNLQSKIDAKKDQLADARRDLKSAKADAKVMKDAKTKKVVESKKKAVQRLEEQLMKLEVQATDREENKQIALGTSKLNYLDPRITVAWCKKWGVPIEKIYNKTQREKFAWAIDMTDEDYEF

NCI-H128 = experiment: In Vitro cytotoxicity against human lung cancer cell line (H128); format: functional, cell-based; summary of the method: as §1
[2] = Percentage of 50% or greater regression (PR) against WiDr xenografts in nude mice at a dose of 10 umol/kg; format: functional, Mus musculus
Summary of the method: (§2)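 Treatment started about 3 weeks after transplant, at tumor weight 100 to 200 mg. 12 mice per group. Suspended in 0.5% CMC aqueous solution, given i.p. q4d×8 at 10 µmol/kg per injection. Calipers, V = 1/2 × a × b2. Read-outs on day 28: MTW, RTG (MTW28/MTW0), IR = (1 − RTG treated/RTG control) × 100. PR means 50% or greater regression.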

[3] = Relative tumor growth (RTG), calculated by dividing MTW28 by that on day 0 (MTW0) against WiDr xenografts in nude mice at a dose of 10 umol/kg; format: functional, Mus musculus; summary of the method: as §2
[4] = Antitumor activity against MTW0 WiDr xenografts in nude mice at a dose of 10 umol/kg; format: functional, Mus musculus; summary of the method: as §2
[5] = Percentage of inhibition rate (IR) against WiDr xenografts in nude mice at a dose of 10 umol/kg; format: functional, Mus musculus; summary of the method: as §2
[6] = Antitumor activity against MTW28 WiDr xenografts in nude mice at a dose of 10 umol/kg; format: functional, Mus musculus; summary of the method: as §2
[7] = Percentage of complete regression (CR) against WiDr xenografts in nude mice at a dose of 10 umol/kg; format: functional, Mus musculus; summary of the method: as §2

| SMILES | IC50 (SK-BR-3) [µM] | IC50 (MKN-45) [µM] | inhibition [1] [%] | IC50 (A549) [µM] | IC50 (SK-OV-3) [µM] | IC50 (WiDr) [µM] | IC50 (DNA topoisomerase 1) [µM] | IC50 (NCI-H128) [µM] | PR [2] [%] | RTG [3] | Activity [4] [mg] | IR [5] [%] | Activity [6] [mg] | CR [7] [%] |
| --- | --- | --- | --- | --- | --- | --- | --- | --- | --- | --- | --- | --- | --- | --- |
| CCN1CCOc2ccc3nc4c(cc3c21)Cn1c-4cc2c(c1=O)COC(=O)[C@]2(O)CC | 0.016 | 0.019 | 9 | 0.017 | 0.019 | 0.021 | 12 | 0.013 | – | – | – | – | – | – |
| CC[C@@]1(O)C(=O)OCc2c1cc1n(c2=O)Cc2cc3c4c(ccc3nc2-1)OCCN4 | 0.019 | 0.02 | 13 | 0.023 | 0.028 | 0.023 | 41 | 0.013 | – | – | – | – | – | – |
| CC[C@@]1(O)C(=O)OCc2c1cc1n(c2=O)Cc2cc3c4c(cc(CN5CCOCC5)c3nc2-1)OCCN4 | – | 15.4 | – | 9.59 | 10.6 | 5.34 | – | 7.44 | – | – | – | – | – | – |
| CCc1c2c(nc3ccc4c(c13)N(C)CCO4)-c1cc3c(c(=O)n1C2)COC(=O)[C@]3(O)CC | 0.107 | 0.152 | 19 | 0.085 | 0.142 | 0.135 | 1600 | 0.076 | – | – | – | – | – | – |
| CC[C@@]1(O)C(=O)OCc2c1cc1n(c2=O)Cc2cc3c(CN(C)C)c(O)ccc3nc2-1 [TOPOTECAN] | 0.026 | 0.038 | 20 | 0.054 | 0.048 | 0.056 | – | 0.031 | – | – | – | – | – | – |
| CCc1c2c(nc3ccc4c(c13)NCCO4)-c1cc3c(c(=O)n1C2)COC(=O)[C@]3(O)CC | 0.013 | 0.02 | 12 | 0.014 | 0.014 | 0.016 | 5 | 0.007 | 25 | 0.12 | 176 | 98.6 | 21 | 75 |
| CC[C@@]1(O)C(=O)OCc2c1cc1n(c2=O)Cc2cc3ccccc3nc2-1 [CAMPTOTHECIN] | 0.02 | 0.017 | 23 | 0.014 | 0.02 | 0.017 | 40 | 0.018 | – | – | – | – | – | – |
| CCc1c2c(nc3ccc(O)cc13)-c1cc3c(c(=O)n1C2)COC(=O)[C@]3(O)CC [7-ETHYL-10-HYDROXYCAMPTOTHECIN] | 0.004 | 0.008 | 13 | 0.016 | 0.011 | 0.014 | 4 | 0.006 | 8 | 0.15 | 177 | 98.2 | 27 | 75 |
| CC[C@@]1(O)C(=O)OCc2c1cc1n(c2=O)Cc2cc3c4c(cc(CN(C)C)c3nc2-1)OCCN4 | – | 9.57 | – | 8.07 | 8.63 | 3.19 | – | 8.5 | – | – | – | – | – | – |
| CC[C@@]1(O)C(=O)OCc2c1cc1n(c2=O)Cc2cc3c4c(ccc3nc2-1)OCCN4CCN | 0.417 | 0.536 | 17 | 0.507 | 0.533 | 0.415 | 133 | 0.174 | – | – | – | – | – | – |
| CC[C@@]1(O)C(=O)OCc2c1cc1n(c2=O)Cc2cc3c4c(ccc3nc2-1)OCCN4CC#N | 0.017 | 0.04 | 20 | 0.037 | 0.032 | 0.03 | 16 | 0.014 | – | – | – | – | – | – |
| CC[C@@]1(O)C(=O)OCc2c1cc1n(c2=O)Cc2cc3c4c(ccc3nc2-1)OCCN4C | 0.025 | 0.019 | 14 | 0.021 | 0.026 | 0.023 | 21 | 0.01 | – | – | – | – | – | – |
